# High-throughput results deposited in PubChem by several laboratories.
# Most compounds without a hit are left out; they make up all but 4.1% or so of the library.
# KCNQ1 act: potentiators or activators of KCNQ1 channel, primary screen, cell-based, thallium flux, high-throughput; actives 0.35% (n = 310,000); Potassium voltage-gated channel subfamily KQT member 1 (Homo sapiens), P51787; B-score at 10 µM; CHO-K1 KCNQ1, thallium flux FluxOR fluorescence; stronger effect = higher value; AID 2648, 2010;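 active = fluorescence ratio B-score, a plate-corrected score, at least three library SD, with initial intensity B-score within 5 SD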
#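 Medium – assay buffer, equal DMSO in all wells · Material – CHO-K1 cell line with stable KCNQ1 potassium channel expression · Signal – kinetic FluxOR thallium fluorescence, 10-s 1-Hz baseline, 110-s post-stimulus read · Compound – single concentration per compound, DMSO matched to controls · Schedule – 37 °C overnight plating, 90-min dark dye load, 20-min compound pretreatment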
# KCNQ1 block: inhibitors of human KCNQ1 channel, primary screen, cell-based, thallium flux, high-throughput. Potassium voltage-gated channel subfamily KQT member 1 (Homo sapiens), P51787. CHO-K1 KCNQ1, FluxOR thallium flux fluorescence; stronger effect = higher value. B-score at 10 µM. actives 1.3% (n = 310,000). AID 2642, 2010;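 active = compounds whose thallium flux B-score, printed positive for inhibition, exceeds three library SD while starting fluorescence stays within three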;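 note: channel opened by potassium depolarization with thallium stimulus after 20 min compound exposure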
# Cl transport mod: KCC2 cotransporter modulators, thallium flux, primary screen, cell-based, HEK293 KCC2, FluoZin-2 fluorescence, MLSMR; Solute carrier family 12 member 5 (Homo sapiens), Q9H2X9; KCC2 cells, thallium flux FluoZin-2 fluorescence; B-score of Tl+ flux slope (higher = more flux/activation; lower = inhibition) at 10 µM; actives 2.2% (n = 190,000);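 active = thallium flux slope and its plate-corrected score both differing from the plate sample mean at a set confidence after two filtering rounds, in either direction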;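 note: slope of fluorescence scaled to starting intensity during 10 to 20 s after thallium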
# Target sequence (Q9H2X9 whole entry, looked up): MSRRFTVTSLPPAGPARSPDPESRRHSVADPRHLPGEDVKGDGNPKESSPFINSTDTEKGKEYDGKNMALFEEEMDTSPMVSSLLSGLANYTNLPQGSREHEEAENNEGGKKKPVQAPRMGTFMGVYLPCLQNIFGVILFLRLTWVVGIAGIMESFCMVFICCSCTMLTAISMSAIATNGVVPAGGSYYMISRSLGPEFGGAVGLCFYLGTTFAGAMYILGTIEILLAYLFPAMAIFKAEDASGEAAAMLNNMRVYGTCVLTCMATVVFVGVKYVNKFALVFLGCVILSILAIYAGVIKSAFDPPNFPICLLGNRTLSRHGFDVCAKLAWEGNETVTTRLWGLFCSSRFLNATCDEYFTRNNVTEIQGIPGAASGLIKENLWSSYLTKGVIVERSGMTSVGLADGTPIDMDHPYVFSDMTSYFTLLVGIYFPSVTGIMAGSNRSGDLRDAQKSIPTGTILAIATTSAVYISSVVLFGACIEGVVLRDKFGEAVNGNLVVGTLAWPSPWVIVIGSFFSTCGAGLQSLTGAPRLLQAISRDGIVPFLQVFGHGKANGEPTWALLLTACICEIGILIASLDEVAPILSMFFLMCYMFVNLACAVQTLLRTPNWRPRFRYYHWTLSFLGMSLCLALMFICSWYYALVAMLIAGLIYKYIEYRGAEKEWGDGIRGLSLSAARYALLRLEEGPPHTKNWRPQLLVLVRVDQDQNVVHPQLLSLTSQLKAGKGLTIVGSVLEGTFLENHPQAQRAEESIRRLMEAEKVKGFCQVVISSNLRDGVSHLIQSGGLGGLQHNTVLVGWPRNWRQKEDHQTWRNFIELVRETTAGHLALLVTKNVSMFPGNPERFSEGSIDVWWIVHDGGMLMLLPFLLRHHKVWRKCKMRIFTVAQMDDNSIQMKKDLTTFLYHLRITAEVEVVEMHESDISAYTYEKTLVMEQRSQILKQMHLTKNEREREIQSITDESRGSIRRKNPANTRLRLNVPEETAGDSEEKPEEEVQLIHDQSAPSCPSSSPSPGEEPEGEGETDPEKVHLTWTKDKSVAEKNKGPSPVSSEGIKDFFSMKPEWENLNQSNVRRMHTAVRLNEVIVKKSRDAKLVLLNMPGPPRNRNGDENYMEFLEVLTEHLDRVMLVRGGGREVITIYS
# KCNK9 block: KCNK9 potassium channel inhibitors, primary screen, HEK293 cells, thallium flux | Potassium channel subfamily K member 9 (Homo sapiens), Q9NPC2 | FluxOR thallium flux fluorescence; stronger effect = lower value | B-score at 10 µM | actives 1.2% (n = 310,000) | AID 488922, 2010;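 active = ratio B-score over 3 SD below the library mean, with starting fluorescence within 5 SD of its mean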;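 note: negative B-score means less thallium flux so channel inhibition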
# hERG protect: hERG rescue from dofetilide block, primary screen, cell-based, CHO-hERG, FluxOR thallium flux, dofetilide IC70 | activation (rescue from dofetilide block), less the hit threshold, % at 10 µM | AID 1511, 2009 | Voltage-gated inwardly rectifying potassium channel KCNH2 (Homo sapiens), Q12809 | actives 0.51% (n = 310,000) | dofetilide IC70 present;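 active = activation above the mean of controls blocked by dofetilide plus 5 SD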;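 note: thallium influx through hERG after potassium depolarization seen as dye fluorescence rise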
# KCNK3 inh: human KCNK3 channel inhibitors, primary screen, CHO cells, FluxOR thallium flux, B-score; Potassium channel subfamily K member 3 (Homo sapiens), O14649; FluxOR fluorescence; stronger effect = lower value; B-score at 10 µM; actives 0.84% (n = 340,000); AID 602410, 2012;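 active = B-score under library mean minus 4 SD, starting fluorescence ratio at most library mean plus 5 SD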;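 note: more negative B-score means stronger inhibition of thallium flux through KCNK3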
# KCNK9 block conf: KCNK9 potassium channel inhibitors, confirmation, HEK293 cells, thallium flux, duplicate; shares compounds with KCNK9 block; FluxOR thallium flux fluorescence; inhibition, % at 10 µM; actives 43% (n = 4,900); AID 492992, 2010;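 active = thallium signal inhibited by more than 5 SD of the compound-free buffer control wells, on both duplicate plates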;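 note: 0% = assay buffer control wells without compound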
# Kir21 sel: mouse Kir2.1 channel inhibition, confirmation, selectivity assay for KCNK9 modulator project, cell-based, HEK293, thallium flux. Kir2.1 cells, FluxOR thallium flux fluorescence. AID 492993, 2010. inhibition, % at 10 µM. shares compounds with KCNK9 block. actives 4% (n = 4,900);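 active = thallium signal drop more than 5 SD beyond the mean of the no-compound control wells, seen in both duplicate plates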;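 note: signal is fluorescence rise after thallium addition divided by baseline fluorescence; plate controls were assay buffer only for no effect and full block by chlorpromazine control for full effect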
# HEK293 Tl ctr: thallium flux in non-induced HEK293 cells, confirmation, counter-screen for KCNK9 inhibitor project, cell-based, second counter screen, non-induced KCNK9-HEK293; shares compounds with KCNK9 block; actives 40% (n = 4,900); inhibition, % at 10 µM; FluxOR thallium flux; AID 492997, 2010;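 active = thallium signal drop beyond 5 SD of the untreated control mean, on both duplicate plates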;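 note: plate controls were buffer only IC0 wells for no effect and SID17386958 at its maximal inhibitory level for full effect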
# * hit, by the source's call; i = inactive; nt = not tested or not shown; ! = repeats disagree.
SMILES,KCNQ1 act,KCNQ1 block,Cl transport mod,KCNK9 block,hERG protect,KCNK3 inh,KCNK9 block conf,Kir21 sel,HEK293 Tl ctr
COCCNc1oc(/C=C/c2ccccc2OC)nc1S(=O)(=O)c1ccccc1,i,i,nt,i,-4,i,nt,nt,nt
O=C1C=CC(=O)N1CCCCCCCCCCN1C(=O)C=CC1=O,nt,nt,nt,nt,nt,i,nt,nt,nt
CCOc1ccc(NC(=O)CN(C)Cc2ccc3c(c2)OCO3)cc1S(=O)(=O)N1CCCC1,nt,nt,nt,nt,nt,i,nt,nt,nt
CCOC(=O)N1CC=C2C(C#N)=C(N)C(C#N)(C#N)[C@H](c3ccc(OCC)c(OCC)c3)[C@H]2C1,i,i,-0.15,i,-9,i,nt,nt,nt
COC(=O)c1c(NS(C)(=O)=O)sc2c1CCCC2,i,i,1.1,i,-1,i,nt,nt,nt
O=C(COc1ccc(Cl)cc1Br)NCC(c1ccco1)N1CCCC1 (stereo not drawn),nt,nt,nt,nt,nt,i,nt,nt,nt
NNC(=O)c1[nH]c2ccc([N+](=O)[O-])cc2c1-c1ccccc1,i,i,nt,i,-2,i,nt,nt,nt
Cc1c(NC(=O)c2ccc(S(=O)(=O)Nc3ccccc3F)cc2)c(=O)n(-c2ccccc2)n1C,nt,nt,nt,nt,nt,i,nt,nt,nt
O=C(Nc1cccc(-c2nnc(-c3ccccc3)o2)c1)c1ccc(Br)o1,i,i,nt,-20*,-2,i,44%*,i,i
CCc1nc(N2CCN(C(=O)c3ccco3)CC2)c2c3c(sc2n1)CCCC3,i,i,-0.65,-10*,-15,i,50%*,i,i
NC(=O)CC(NC(=O)c1ccc(Br)cc1)c1ccc(N2CCC(Cc3ccccc3)CC2)c([N+](=O)[O-])c1 (stereo not drawn),i,i,nt,-9.5*,-9,i,55%*,i,32%*
CCCCNC(=O)c1onc(CSc2ccc(C(C)C)cc2)c1C(=O)O,i,i,-1.6,i,-13,i,i,i,i
COc1cc(CC(=O)OCC(=O)c2ccc[nH]2)cc(OC)c1OC,nt,nt,nt,nt,nt,i,nt,nt,nt
O=C(CCN1CCCCC1)N1CCc2c([nH]c3ccccc23)C1c1cccnc1 (stereo not drawn),nt,nt,nt,nt,nt,i,nt,nt,nt
O=C(O)c1ccccc1NC(=S)NC(=O)c1sc2ccccc2c1Cl,i,i,-3.3,i,-4,i,nt,nt,nt
N#C/C(=C\c1ccc2c(c1)OCCO2)C(=O)Nc1ccc(C(=O)O)cc1,i,i,nt,i,-6,i,nt,nt,nt
NCC(=O)NCC(=O)NC[C@H]1O[C@@H](n2cnc3c(N)ncnc32)[C@H](O)[C@@H]1O,nt,nt,nt,nt,nt,i,nt,nt,nt
O=C(NCCc1ccccc1)c1ccc(CS(=O)(=O)Cc2ccccc2F)o1,i,i,-1.2,i,-17,i,nt,nt,nt
COc1ccc(N=Cc2c(O)[nH]c3ccccc23)cc1,i,i,-1.3,i,0,i,nt,nt,nt
O=C(NN(CC(O)COc1ccccc1)CC(O)COc1ccccc1)c1ccccc1 (stereo not drawn),i,i,-0.93,i,-13,i,nt,nt,nt
CCOC(=O)COc1nc(-c2ccc(Cl)cc2)cc(-c2ccco2)c1C#N,i,i,0.12,i,0,i,nt,nt,nt
CN(Cc1ccccc1)C(=O)c1ccc(NC(=O)Cc2ccc(NC(=O)C3CCCN(S(=O)(=O)c4cccc([N+](=O)[O-])c4)C3)cc2)cc1 (stereo not drawn),nt,nt,nt,nt,nt,i,nt,nt,nt
CCOc1ccccc1N1CCN(C(=O)C(Sc2ccccc2)c2ccccc2)CC1 (stereo not drawn),i,i,-0.19,-12*,-9,i,56%*,i,28%*
O=C(CC(Nc1ccccc1Cl)C(=O)OCC(=O)c1cccs1)c1ccccc1 (stereo not drawn),i,i,-1.3,-9.4*,-10,i,42%*,i,28%*
CN(C)c1cc(-c2ccccc2)nc(-c2ccccc2)n1,i,i,nt,i,-10,i,nt,nt,nt
SMILES,KCNQ1 act,KCNQ1 block,Cl transport mod,KCNK9 block,hERG protect,KCNK3 inh,KCNK9 block conf,Kir21 sel,HEK293 Tl ctr
COc1cccc(-c2nc3ccc(C(=O)NC(C)Cc4cccnc4)cc3o2)c1 (stereo not drawn),i,i,nt,i,-16,i,nt,nt,nt
CC(C)(C)c1ccc(C(=O)N2CCCC2c2cccs2)cc1 (stereo not drawn),i,i,nt,i,-11,i,i,i,i
COc1cccc(C2=Nn3c(nnc3-c3ccccc3O)SC2)c1,i,i,nt,i,-15,i,nt,nt,nt
CN(c1ccc([N+](=O)[O-])cc1C(=O)Nc1ccccc1)C1CCCCC1,i,i,nt,-13*,-13,i,30%*,i,42%*
N#CC(c1ccccc1)c1ccc(C(=O)c2ccc(F)cc2)cc1 (stereo not drawn),i,i,-1.9,-9.8*,-7,i,54%*,i,36%*
Cc1ccoc1C(=O)Nc1cccc2ccccc12,i,i,nt,i,-9,i,nt,nt,nt
O=[N+]([O-])c1cccc2ccc(/C=C/c3ccc(F)cc3)nc12,i,i,-0.19,-13*,-9,i,48%*,i,32%*
COc1ccc(OC)c(NC(=O)c2cc(OC(C)=O)cc(C(=O)Nc3cc(OC)ccc3OC)c2)c1,i,i,nt,-9.5*,-7,i,49%*,i,i
CCCCCCCCCn1c2c(c(=N)c3c1CCC3)CCC2,i,10*,0.082,-16*,-35,-19*,62%*,87%*,42%*
